Variants at the floor of the assay were thinned out.
B1: tRNA (parent)
chain: GUUCCGUUGGCGUAAUGGUAACGCGUCUCCCUCCUAAGGAGAAGACUGCGGGUUCGAGUCCCGUACGGAACG

Variants of: B1
Assay: yeast fitness relative to wild type (ratio to wild type); higher = fitter; tRNA-Arg(CCU), competitive growth, 37 C, YPD
Outline: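 Variants of the tRNA-Arg(CCU) gene, chemically synthesised with a 3% per-site mutation rate at 69 sites, were placed at the native genomic locus in Saccharomyces cerevisiae. The pooled strains were competed in YPD at 37°C for 24 hours in six parallel replicates. Gene amplicons from the start population and from each end population were read by 100-nucleotide paired-end sequencing. Darwinian fitness relative to wild type came from changes in genotype frequencies; genotypes needed ≥ 100 starting reads, and estimates < 0.5 were set to 0.5.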
For GUUCCAUUGGCGUAAUGGUAACGCGUCUCCCUCCUAAGGAGAAGACUGCGGGUUCGAAUCCCGUACGCAACG [G6A G58A G68C], the yeast fitness was 0.649.
GUUCCAUUGGCGUAAUGGUAACGCGUCUCCCUCCUAAGGAGAAGACUGCGGGUUCGACUCCCGUACGGAACG [G6A G58C] gave a yeast fitness of 1.08.
Work on GUUCCAUUGGCGUAAUGGUAACGCGUCUCCCUCCUAAGGAGAAGACUGCGGGUUCGAGUCCCAUACGGAACG [G6A G63A] yielded a yeast fitness of 0.883.
Variant GUUCCAUUGGCGUAAUGGUAACGCGUCUCCCUCCUAAGGAGAAGACUGCGGGUUCGAGUCCCGUACAGAACG [G6A G67A] has a yeast fitness of 0.872.
With GUUCCAUUGGCGUAAUGGUAACGCGUCUCCCUCCUAAGGAGAAGACUGCGGGUUCGAGUCCCGUACGCAACG [G6A G68C] the yeast fitness was 0.754.
Work on GUUCCAAUGGCGUAAUGGUGACGCGUCUCCCUCCUAAGGAGAAGAGUGCGGGUUCGAGUCCCGUACGGAACG [G6A U7A A20G C46G] yielded a yeast fitness of 0.538.
In the case of GUUCCAAUGGCGUAAUGGUAACGCGUCUCCCUCCUAACGAGAAGACUGCGGGUUCGAGUCCCGUACGGAACG [G6A U7A G38C], the yeast fitness is reported as 0.603.
In the case of GUUCCAAUGGCGUAAUGGUAACGCGCCUCCCUCGUAAGGAGAAGACUGCGGGUUCGAGUCCCAUACGGAACG [G6A U7A U26C C34G G63A], the yeast fitness is reported as at most 0.5.
GUUCCACUGGCGUAAUGGUAACGCGUCUCCCUCCUAAGGAACAGACUGCCGGUUCGAGUCCCGUACGGAGCG [G6A U7C G41A A42C G50C A70G] gave a yeast fitness of 0.593.
For GUUCCAGUGGCGUAAUGGUAAGGCGUCUCCCUCCUAAGGAGAAGACUGCAGGUUCGAGUCCCGUACGGAACG [G6A U7G C22G G50A], the yeast fitness was at most 0.5.
GUUCCAUAGGCGUAAUGGUAACGCGUCUCCCUCCUAAGGAGUAGACUGCGGGUUCGAGUCCCGUACGGAACG [G6A U8A A42U] gave a yeast fitness of at most 0.5.
Variant GUUCCAUAGGUGUAAUGGUAACGCGUCUCCCUCCUAAGGAGAAGACUGCGGGUUCGAGUCCCGUACGGAACG [G6A U8A C11U] has a yeast fitness of at most 0.5.
In the case of GUUCCAUAGGCGUAAUGGUAACGUGUCUCCCUCCUAAGGUGAAGACUGCGGGUUCGAGUCCCGUACGGAACG [G6A U8A C24U A40U], the yeast fitness is reported as 0.684.
GUUCCAUAGGCGUAAUGGUAACCCGUCUCCCUCCUAAGGAGAAGACUGCGGGUUCGAGUCCCGUACGGAACG [G6A U8A G23C] gave a yeast fitness of at most 0.5.
In the case of GUUCCAUAGGCGUAAUGGUAACGCGUCUCCCUCCUAAGGAGAAGACUGCGGAUUCCAGUCCCGUACGGAACG [G6A U8A G52A G56C], the yeast fitness is reported as at most 0.5.
GUUCCAUCGGCGUCAUGGUAACGCGUCUCCCUCCUAAGGAGAAGACUGCGGGUUCGAGUCUCGUACGGAACG [G6A U8C A14C C61U] gave a yeast fitness of at most 0.5.
Work on GUUCCAUCGGCGUAGUGGUUACGCGUCUCCCUCCUAAGGAGAAGUCUGCGGGUUCGAGUCCCGCACGGAACG [G6A U8C A15G A20U A45U U64C] yielded a yeast fitness of at most 0.5.
Variant GUUCCAUCGGCGUAAUGGUAACGCGUCUCCCUCCUAAGGAGCAGUCUGCGGGUUCGAGUCGCGUACGGAACG [G6A U8C A42C A45U C61G] has a yeast fitness of at most 0.5.
Work on GUUCCAUCGGCGUAAUGGUAACGCGUCUCCCUCCUAAGGAGAAGACUGCGGGUUCGAGUCCCGUACGGAUCG [G6A U8C A70U] yielded a yeast fitness of 0.57.
GUUCCAUCGGCGUAAUGGUAACGCGUCUCCGUCCUAAGGAGAAGACUGCGGGUUCGAGUGCCGUACGGAACG [G6A U8C C31G C60G] showed a yeast fitness of at most 0.5.
With GUUCCAUCGGCGUAAUGGUAACGCGUCUCCCUCGUAAGGAGAAGACUGCGGGUUCGAGUCCCGUACGGAACG [G6A U8C C34G] the yeast fitness was at most 0.5.
With GUUCCAUCGGCGUAAUGGUAACGCGUCUCCCUCCUAAGGAGAAGACUGCGGGUUCGAGUCCUGUACGGAACG [G6A U8C C62U] the yeast fitness was 0.604.
For GUUCCAUCGGCGUAAUGGUAACGCGUCUCCCUCCUAAGGAGAAGACUGCGGGUUCGAGUCCUGUACAGAACG [G6A U8C C62U G67A], the yeast fitness was at most 0.5.
For GUUCCAUCGGCCUAAUGGUAACGCGUCUGUCUCCUAAGGAGAAGUCUGCGGGUUCGAGUCCUGUACGGUACG [G6A U8C G12C C29G C30U A45U C62U A69U], the yeast fitness was 0.823.
In the case of GUUCCAUCGGCGUAAUAGUAACGCAUCUCCCUCCUAAGGAGAAGACUGCGGGUUAGAGUCCCGUACGGAACG [G6A U8C G17A G25A C55A], the yeast fitness is reported as at most 0.5.
Variant GUUCCAUCGGCGUAAUGCUAACGCGUCUCCCUCCUAAGGAGAAGACUGCGGGUUCGAGUCCCGUACGGAACG [G6A U8C G18C] has a yeast fitness of at most 0.5.
For GUUCCAUCGGCGUAAUGGUAACACGUCUCCCUCCUAAGGAGAAGACUGCGGGUUCGCGUCCCGUACGGAACG [G6A U8C G23A A57C], the yeast fitness was at most 0.5.
GUUCCAUCGGCGGAAUGGUAACGCGUUUCCCUCCUAAGGAGAAGACUGCGGGUUCGAGUCGCGUACGGAACG [G6A U8C U13G C27U C61G] gave a yeast fitness of 0.567.
Work on GUUCCAUCGGCGUAAUGGAAACGCGUCUCACUCCUAAGGAGAAGUCUGCGGGUUCGACUCCCGUACGGUACG [G6A U8C U19A C30A A45U G58C A69U] yielded a yeast fitness of at most 0.5.
GUUCCAUCGGCGUAAUGGUAACGCGUCUCCCUCCUAAGGAGAAGACUGCGGGUCCGAGUCCCGUACGGAACG [G6A U8C U54C] showed a yeast fitness of 0.552.
With GUUCCAUGGGCGUAAUGGUAACGCGUCUCCCUCCUGAGGAGAAGACUGCGGGUUCGAGUCCCGUACGGAACG [G6A U8G A36G] the yeast fitness was at most 0.5.
GUUCCAUGGGCGUAAUGGUAACGCGUCUCCCUCCUAAGGAGUAGACUGCGGGUUCGAGUCGCGUACGGAACG [G6A U8G A42U C61G] gave a yeast fitness of at most 0.5.
Variant GUUCCAUUGGCGAGAUGGUAACGCGUCUCCCUCCUAAGGAGUAGACUGCGGGUUCGAGUCCCGUACGGAACG [G6A U13A A14G A42U] has a yeast fitness of at most 0.5.
With GUUCCAUUGGCGAGAUGGUAACGCGUCUCCCCCCUAAGGAGUAGACUGCGGGUUCGAGUCCCGUACGGAACG [G6A U13A A14G U32C A42U] the yeast fitness was at most 0.5.
Work on GUUCCAUUGGCGAAAUGGUAACGCGUCUCCCUCCUACGGAGAAGACUGCGGGUUCGAGUCCCGUACGGAACG [G6A U13A A37C] yielded a yeast fitness of at most 0.5.
With GUUCCAUUGGCGAAAUGGUAACGCGUCUCCCUCCUAAGGGGGAGACUGCGGGUUCGCGUCCCGUAUGGAACG [G6A U13A A40G A42G A57C C66U] the yeast fitness was 0.525.
Work on GUUCCAUUGGCGAAAUGGUAACGCGUCUCGCUCCUAAGGAGAAGACUGCGGGUUCGAGUCUCGUACGGAACG [G6A U13A C30G C61U] yielded a yeast fitness of 0.601.
GUUCCAUUGGCGAAAUAGUAACCCGUCUCCCUCCUAAGGAGAAGGCUGCGGGUUCGAGUCCCGUACGGAACG [G6A U13A G17A G23C A45G] showed a yeast fitness of 0.602.
